Source: ChEMBL document CHEMBL1152662, “Synthesis and biological evaluation of novel 2-(substituted phenylaminocarbonylmethylthio)-6-(2,6-dichlorobenzyl)-pyrimidin-4(3H)-ones as potent HIV-1 NNRTIs” (Bioorg Med Chem, 2009)

Legend:
[1] = Selectivity index, ratio of CC50 for mock-infected human MT4 cells to EC50 for HIV1 3B infected in human MT4 cells; assay type: toxicity, cell-based; conditions: read-out: Ratio CC50/EC50
How it was run: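 Selectivity index calculated as CC50 over EC50, both from 5-day MTT viability readings in MT-4 cells, mock-infected or HIV-1 IIIB-infected, run in parallel triplicate wells.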

[2] = Cytotoxicity against mock-infected human MT4 cells after 5 days by MTT assay; assay type: cell-based
How it was run: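 Mock-infected MT-4 cells (6 × 10⁵ cells/mL) exposed in triplicate to serial fivefold dilutions, added at start from stocks at 10× final concentration. Viability measured by MTT after 5 days, absorbance at 540 and 690 nm, median OD of three wells. CC50 is the concentration lowering OD540 of mock-infected control by 50%.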

[3] = tested on: Human immunodeficiency virus 1; test: Antiviral activity against HIV1 3B infected in human MT4 cells assessed as inhibition of virus-induced cytopathic effect after 5 days by MTT assay; assay type: functional, organism-based; conditions: Human immunodeficiency virus 1, 3B, MT4, 120 h
How it was run: (§1)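 Compounds added at start in triplicate wells (stocks at 10× final) as serial fivefold dilutions; MT-4 cells at 6 × 10⁵ cells/mL infected with HIV-1 IIIB or HIV-2 ROD. Viability read by MTT 5 days post-infection at 540 and 690 nm, median OD of three wells. EC50 is the concentration giving 50% protection against virus-induced cytotoxicity.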

[4] = tested on: Human immunodeficiency virus 2; test: Antiviral activity against HIV2 ROD infected in human MT4 cells assessed as inhibition of virus-induced cytopathic effect after 5 days by MTT assay; assay type: functional, organism-based; conditions: Human immunodeficiency virus 2, ISOLATE ROD, MT4, 120 h; how it was run: as §1

Row | SMILES | selectivity ratio [1] | CC50 at 120 h [2] [µM] | EC50 [3] [µM] | EC50 [4] [µM]
1 | Cc1ccc(NC(=O)CSc2nc(Cc3c(Cl)cccc3Cl)cc(=O)[nH]2)cc1 | ≥ 54 | ≥ 47.4 | 0.88 | > 47.4
2 | Cc1c(Cc2c(Cl)cccc2Cl)nc(SCC(=O)Nc2ccc(F)c(F)c2)[nH]c1=O | > 387 | > 266 | 0.69 | > 266
3 | O=C(CSc1nc(Cc2c(Cl)cccc2Cl)cc(=O)[nH]1)Nc1ccc(F)c(F)c1 | ≥ 1 | > 274 | > 274 | > 274
4 | O=C(CSc1nc(Cc2c(Cl)cccc2Cl)cc(=O)[nH]1)Nc1ccc(Br)cc1 | 31 | 22.8 | 0.74 | > 22.8
5 | O=C(CSc1nc(Cc2c(Cl)cccc2Cl)cc(=O)[nH]1)Nc1ccc(F)c(Cl)c1 | < 1 | > 264 | > 264 | > 264
6 | COc1ccc(NC(=O)CSc2nc(Cc3c(Cl)cccc3Cl)c(C)c(=O)[nH]2)cc1OC | > 175 | > 253 | 1.45 | > 253
7 | Cc1c(Cc2c(Cl)cccc2Cl)nc(SCC(=O)Nc2ccc(Cl)cc2)[nH]c1=O | > 836 | > 267 | 0.32 | > 267
8 | O=C(CSc1nc(Cc2c(Cl)cccc2Cl)cc(=O)[nH]1)Nc1ccc(Cl)cc1 | 23 | 24.8 | 0.95 | > 24.8
9 | COc1ccc(NC(=O)CSc2nc(Cc3c(Cl)cccc3Cl)cc(=O)[nH]2)cc1OC | 28 | 166 | 4.48 | > 166
10 | Cc1c(Cc2c(Cl)cccc2Cl)nc(SCC(=O)Nc2ccc([N+](=O)[O-])cc2)[nH]c1=O | > 264 | > 261 | 0.99 | ≥ 45.8
11 | COc1ccc(NC(=O)CSc2nc(Cc3c(Cl)cccc3Cl)cc(=O)[nH]2)cc1 | 28 | 25.5 | 0.92 | > 25.2
12 | COc1ccc(NC(=O)CSc2nc(Cc3c(Cl)cccc3Cl)c(C)c(=O)[nH]2)cc1 | 4 | 10.8 | 2.74 | > 10.8
13 | O=C(CSc1nc(Cc2c(Cl)cccc2Cl)cc(=O)[nH]1)Nc1ccc(Cl)c(Cl)c1 | – | 19.6 | ≥ 84.6 | > 19.6
14 | Cc1c(Cc2c(Cl)cccc2Cl)nc(SCC(=O)Nc2ccc(Cl)c(Cl)c2)[nH]c1=O | ≥ 88 | > 248 | ≥ 2.82 | > 248
15 | Cc1c(Cc2c(Cl)cccc2Cl)nc(SCC(=O)Nc2ccc(Br)cc2)[nH]c1=O | > 1330 | > 244 | 0.18 | > 244
16 | Cc1c(Cc2c(Cl)cccc2Cl)nc(SCC(=O)Nc2ccc(F)c(Cl)c2)[nH]c1=O | ≥ 1 | > 257 | ≥ 41.1 | > 257
17 | O=C(CSc1nc(Cc2c(Cl)cccc2Cl)cc(=O)[nH]1)Nc1ccc([N+](=O)[O-])cc1 | > 130 | > 269 | 2.07 | > 269
